# Reference: ChEMBL document CHEMBL1147093, “Miltefosine affects lipid metabolism in Leishmania donovani promastigotes” (2007)
# The source made the active and inactive calls. The calls are words filed in the database; no cut-off is given here.
# Columns and labels:
# [1] = system: Leishmania donovani; experiment: Effect on total membrane sterol composition in Leishmania donovani LV9 promastigotes assessed by measuring ergosta-5,7,24(24')-trien-3beta-ol content at 10 uM; type: functional
# Method in brief: (§1)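 LV9 promastigotes (wild type, 26°C, 1 liter shaken culture) were exposed to HePC for 48 h before harvest. Total membranes were extracted in dichloromethane-methanol 2:1 for 24 h at 4°C, then saponified with 30% KOH/methanol at 80°C for 2 h. Sterols were extracted into hexane, converted to TMS ethers with BSTFA (80°C, 1 h) and analysed by GC-MS with EI at 70 eV. Results are given as % total sterol, n = 3.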
# [2] = system: Leishmania donovani; experiment: Effect on plasma membrane phospholipid composition in wild type Leishmania donovani LV9 assessed as increase in phosphatidyl ethanolamine at 10 uM after 48 hrs; type: functional
# Method in brief: (§2)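 Wild-type LV9 promastigotes grown at 26°C with shaking, starting at 10^6/ml in 1 liter of medium 199 with 10% FCS. HePC in aqueous solution was added 48 h before harvest at late log phase. Cells were washed in TBS and lysed by freeze-thaw; a 2,100 × g pellet gave the plasma membrane-enriched fraction. Lipids were extracted with chloroform/methanol and phospholipids analysed by HPLC (PVA-sil column, light-scattering detection). n = 3.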
# [3] = system: Leishmania donovani; experiment: Effect on total membrane sterol composition in Leishmania donovani LV9 promastigotes assessed by measuring ergosta-7,24(24')-dien-3beta-ol content at 10 uM; type: functional; method in brief: as §1
# [4] = system: Leishmania donovani; experiment: Effect on total membrane fatty acid composition in Leishmania donovani LV9 promastigotes assessed by measuring octadecanoate fatty acid at 10 uM; type: functional
# Method in brief: (§3)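 Log-phase LV9 wild-type promastigotes were exposed to HePC for 48 h before harvest, in 1 liter of medium 199 at 26°C. Washed whole-cell pellets served as total membranes. Fatty acids were analysed by gas chromatography as methyl esters and expressed as % of total fatty acids (mean ± SD, n = 3).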
# [5] = system: Leishmania donovani; experiment: Effect on total membrane sterol composition in Leishmania donovani LV9 promastigotes assessed by measuring 14-alpha-Methylergosta-5,7,24(24')-trien-3beta-ol content at 10 uM; type: functional; method in brief: as §1
# [6] = system: Leishmania donovani; experiment: Effect on total membrane fatty acid composition in Leishmania donovani LV9 promastigotes assessed by measuring dodecanoate fatty acid at 10 uM; type: functional; method in brief: as §3
# [7] = system: Leishmania donovani; experiment: Growth inhibition of wild type Leishmania donovani LV9 at 10 uM after 48 hrs; type: functional; conditions: LV9, 48 h
# Method in brief: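 Promastigotes were grown in medium 199 with 10% heat-inactivated FCS, HEPES, adenosine, hemin and gentamicin at 26°C in the dark. HePC was tested at 20, 10, 5, 2.5 and 1.25 μM. Cells were counted microscopically at 24, 48 and 72 h. n = 3.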
# [8] = system: Leishmania donovani; experiment: Effect on total membrane sterol composition in Leishmania donovani LV9 promastigotes assessed by measuring 4,4alpha-Dimethylcholesta-8,24-dien-3beta-ol content at 10 uM; type: functional; method in brief: as §1
# [9] = system: Leishmania donovani; experiment: Effect on total membrane sterol composition in Leishmania donovani LV9 promastigotes assessed by measuring cholesterol content at 10 uM; type: functional; method in brief: as §1
# [10] = system: Leishmania donovani; experiment: Effect on total membrane phospholipid composition in wild type Leishmania donovani LV9 assessed as decrease in phosphatidyl choline at 10 uM after 48 hrs; type: functional; parameters: scale not given: the % may be the effect or the level left
# Method in brief: (§4)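 Wild-type LV9 promastigotes were cultured in 1 liter of supplemented medium 199 at 26°C with shaking. HePC (aqueous) was added 48 h before harvest at late log phase. After TBS washes, the whole-cell pellet was taken as total membranes. Lipids were extracted with chloroform/methanol and phospholipids profiled by HPLC on a PVA-sil column with evaporative light-scattering detection. n = 3.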
# [11] = system: Leishmania donovani; experiment: Effect on total membrane sterol composition in Leishmania donovani LV9 promastigotes assessed by measuring stigmasta-7,24(24')-dien-3beta-ol content at 10 uM; type: functional; method in brief: as §1
# [12] = system: Leishmania donovani; experiment: Effect on total membrane sterol composition in Leishmania donovani LV9 promastigotes assessed by measuring 14-alpha-Methylergosta-8,24(24')-dien-3beta-ol content at 10 uM; type: functional; method in brief: as §1
# [13] = system: Leishmania donovani; experiment: Effect on total membrane sterol composition in Leishmania donovani LV9 promastigotes assessed by measuring ergosta-7,22-dien-3beta-ol content at 10 uM; type: functional; method in brief: as §1
# [14] = system: Leishmania donovani; experiment: Effect on total membrane fatty acid composition in Leishmania donovani LV9 promastigotes assessed by measuring unsaturated fatty acids at 10 uM; type: functional; method in brief: as §3
# [15] = system: Leishmania donovani; experiment: Effect on total membrane sterol composition in Leishmania donovani LV9 promastigotes assessed as reduction in total C24 alkyl sterol content; type: functional; parameters: scale not given: the % may be the effect or the level left; method in brief: as §1
# [16] = system: Leishmania donovani; experiment: Effect on total membrane fatty acid composition in Leishmania donovani LV9 promastigotes assessed by measuring hexadecanoate fatty acid at 10 uM; type: functional; method in brief: as §3
# [17] = system: Leishmania donovani; experiment: Effect on total membrane sterol composition in Leishmania donovani LV9 promastigotes assessed by measuring 14-alpha-Methylcholesta-8,24-dien-3beta-ol content at 10 uM; type: functional; method in brief: as §1
# [18] = system: Leishmania donovani; experiment: Effect on total membrane fatty acid composition in Leishmania donovani LV9 promastigotes assessed by measuring tetradecanoate fatty acid at 10 uM; type: functional; method in brief: as §3
# [19] = system: Leishmania donovani; experiment: Effect on total membrane sterol composition in Leishmania donovani LV9 promastigotes assessed by measuring ergosterol content at 10 uM; type: functional; method in brief: as §1
# [20] = system: Leishmania donovani; experiment: Effect on plasma membrane phospholipid composition in wild type Leishmania donovani LV9 assessed as decrease in phosphatidyl choline at 10 uM after 48 hrs; type: functional; parameters: scale not given: the % may be the effect or the level left; method in brief: as §2
# [21] = system: Leishmania donovani; experiment: Effect on total membrane sterol composition in Leishmania donovani LV9 promastigotes assessed by measuring cholesta-5,7,24-trien-3beta-ol content at 10 uM; type: functional; method in brief: as §1
# [22] = system: Leishmania donovani; experiment: Effect on total membrane sterol composition in Leishmania donovani LV9 promastigotes assessed by measuring total C24 alkyl sterol content at 10 uM; type: functional; method in brief: as §1
# [23] = system: Leishmania donovani; experiment: Effect on total membrane sterol composition in Leishmania donovani LV9 promastigotes assessed by measuring 4-alpha,14alpha-Dimethylcholesta-8,24-dien-3beta-ol content at 10 uM; type: functional; method in brief: as §1
# [24] = system: Leishmania donovani; experiment: Effect on phospholipid composition in HePC-resistant Leishmania donovani at 10 uM; type: functional, organism-based
# Method in brief: (§5)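 HePC-resistant L. donovani LV9 promastigotes were kept under 40 μM HePC in medium 199 with 10% inactivated FCS, HEPES, adenosine, hemin and gentamicin at 26°C in the dark, then exposed to added HePC. Cells were harvested in late log phase and washed in cold TBS. Lipids from total and plasma-membrane-enriched fractions were extracted with chloroform/methanol. Phospholipids were quantified by HPLC on a PVA-sil column with evaporative light scattering detection.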
# [25] = system: Leishmania donovani; experiment: Effect on phospholipid composition in HePC-resistant Leishmania donovani at 1 uM; type: functional, organism-based; method in brief: as §5
# [26] = system: Leishmania donovani; experiment: Effect on total membrane fatty acid composition in Leishmania donovani LV9 promastigotes assessed as decrease in C16 fatty acid content at 10 uM; type: functional; parameters: scale not given: the % may be the effect or the level left; method in brief: as §3
# [27] = system: Leishmania donovani; experiment: Effect on total membrane sterol composition in Leishmania donovani LV9 promastigotes assessed by measuring 4-alpha,-14alpha-Dimethylergosta-8,24(24')-dien-3beta-ol content at 10 uM; type: functional; method in brief: as §1
# [28] = system: Leishmania donovani; experiment: Effect on total membrane phospholipid composition in wild type Leishmania donovani LV9 assessed as increase in phosphatidyl ethanolamine at 10 uM after 48 hrs; type: functional; method in brief: as §4
# [29] = system: Leishmania donovani; experiment: Effect on total membrane sterol composition in Leishmania donovani LV9 promastigotes assessed by measuring 4,4alpha-Dimethylergosta-8,24(24')-dien-3beta-ol content at 10 uM; type: functional; method in brief: as §1
# [30] = system: Leishmania donovani; experiment: Effect on total membrane sterol composition in Leishmania donovani LV9 promastigotes assessed by measuring 24-Methylenedihydrolanosterol content at 10 uM; type: functional; parameters: scale not given: the % may be the effect or the level left; method in brief: as §1
# [31] = system: Leishmania donovani; experiment: Effect on total membrane fatty acid composition in Leishmania donovani LV9 promastigotes assessed by measuring 9-octadecenoate fatty acid at 10 uM; type: functional; method in brief: as §3
# [32] = system: Leishmania donovani; experiment: Effect on total membrane sterol composition in Leishmania donovani LV9 promastigotes assessed by measuring ergosta-5,7,22,24(24')-tetraen-3beta-ol content at 10 uM; type: functional; method in brief: as §1
# [33] = system: Leishmania donovani; experiment: Effect on total membrane sterol composition in Leishmania donovani LV9 promastigotes assessed by measuring 14-alpha-Methylcholesta-5,7,24-trien-3beta-ol content at 10 uM; type: functional; method in brief: as §1
# [34] = system: Leishmania donovani; experiment: Effect on total membrane fatty acid composition in Leishmania donovani LV9 promastigotes assessed by measuring 9-hexadecenoate fatty acid at 10 uM; type: functional; method in brief: as §3
smiles,measurement,setting,value
CCCCCCCCCCCCCCCCOP(=O)([O-])OCC[N+](C)(C)C [MILTEFOSINE],Activity,[1],5.1%
same,Activity,[2],25%
same,Activity,[3],0.4%
same,Activity,[4],22.33%
same,Activity,[5],0.3%
same,Activity,[6],1.84%
same,inhibition at 10 µM,[7],66%
same,Activity,[8],0.2%
same,Activity,[9],61.2%
same,Activity,[10],42%
same,Activity,[11],0.3%
same,Activity,[12],0.3%
same,Activity,[13],0.2%
same,Activity,[14],52%
same,Activity,[15],43%
same,Activity,[16],4.8%
same,Activity,[17],0.2%
same,Activity,[18],3.85%
same,Activity,[19],26.3%
same,Activity,[20],47%
same,Activity,[21],3.2%
same,Activity,[22],36.6%
same,Activity,[23],0.2%
same,Activity,[24],inactive
same,Activity,[25],inactive
same,Activity,[26],41%
same,Activity,[27],0.2%
same,Activity,[28],19%
same,Activity,[29],0.7%
same,Activity,[30],1.4%
same,Activity,[31],34.22%
same,Activity,[32],1.6%
same,Activity,[33],0.1%
same,Activity,[34],1.56%
